Data on 15 molecules can be found in paper PMC3530929 (Journal of medicinal chemistry, 2012).

For data set [1], the target named is T1, chymotrypsin-like (CT-L) activity of the 20S proteasome (Oryctolagus cuniculus, UniProt G1T4Q9).
T1 sequence (G1T4Q9 60-263): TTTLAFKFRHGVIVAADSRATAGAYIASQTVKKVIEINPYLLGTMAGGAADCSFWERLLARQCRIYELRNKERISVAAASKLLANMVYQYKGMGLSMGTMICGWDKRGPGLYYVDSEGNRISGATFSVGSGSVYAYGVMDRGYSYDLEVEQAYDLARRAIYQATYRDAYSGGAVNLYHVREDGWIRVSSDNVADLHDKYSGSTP
Put plainly: In vitro CT-L proteasome inhibition, fluorogenic assay. The class given is biochemical, rabbit. To be noted: for IC50: CT-L inhibitory activity IC50, in vitro.

Data set [2] in a line: Stability at room temperature. The class given is physicochemical. To be noted: for stability at room temperature: 1H NMR in deuterated DMSO up to 3 weeks, HPLC and LCMS in tris buffer.
Data set [3] is described as follows: Stability in biological media by HPLC. To be noted: DMEM and RPMI-1640 without serum, 10 μM, 1% DMSO, 37 °C, 1, 3, 5, 7 days. The data set is classed as physicochemical. An outline of the steps:
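A 1 mM DMSO stock from fresh powder was diluted into serum-free DMEM or RPMI (10 μM final, 1% DMSO), with 5 replicates per medium, and kept at 37 °C. Vials were removed on days 1, 3, 5 and 7, chilled to 0 °C on ice and analysed at once by HPLC. Conditions: C18, 5 μm, 4.6×150 mm, isocratic 35% or 50% CH3CN/water with 0.1% TFA depending on compound, 1 ml/min, 30 min. Peak area was plotted against day.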

For data set [4], the target named is T2, trypsin-like (T-L) activity of the proteasome (Oryctolagus cuniculus, UniProt G1SWK8).
T2 sequence (G1SWK8 1-271): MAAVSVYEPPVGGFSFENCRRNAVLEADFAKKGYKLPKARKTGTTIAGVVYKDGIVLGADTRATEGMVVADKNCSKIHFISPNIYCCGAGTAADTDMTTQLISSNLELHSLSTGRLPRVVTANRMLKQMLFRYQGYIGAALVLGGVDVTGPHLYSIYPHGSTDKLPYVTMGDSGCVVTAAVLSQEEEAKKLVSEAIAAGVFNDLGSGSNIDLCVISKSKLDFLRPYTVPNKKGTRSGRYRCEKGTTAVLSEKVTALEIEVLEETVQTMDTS
Put plainly: In vitro T-L proteasome inhibition, fluorogenic assay. The data set is classed as biochemical, rabbit. To be noted: read-out: T-L inhibition at 10 μM (cells printed ND).

Data set [5] relates to rabbit 20S proteasome CT-L activity. Put plainly: Dialysis using purified rabbit 20S proteasome. The data set is classed as biochemical. To be noted: for mode of CT-L proteasome inhibition (reversible or irreversible): concluded from dialysis; for recovery of CT-L activity during dialysis: dialysis up to 18 h at 4 °C. In outline:
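Test compound at 10 μM, or 0.1% DMSO vehicle, was added to rabbit 20S proteasome (1.5 nM final) in 50 mM Tris-HCl pH 7.6 and held 30 min at room temperature. The mixture was dialysed (3,500 MWCO) against assay buffer at 4 °C and sampled at 0, 0.5, 1, 4, 8 and 18 h. CT-L activity was assayed per the earlier method and normalised to the DMSO control.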

Data set [6] deals with ubiquitinated cellular proteins in MDA-MB-468 cells. The data set is described as follows: Ubiquitination by Western blot analysis. The class given is cell-based, human. The note with it: MDA-MB-468, 11 hours, various concentrations.

“Also recorded” adds a separate entry of the source.

In the case of `O=S(=O)(Nc1cc(Sc2nnn[nH]2)c(O)c2ccccc12)c1ccc(C2CCCCC2)cc1` [Compound 15h, N-(3-(1H-tetrazol-5-ylthio)-4-hydroxynaphthalen-1-yl)-4-cyclohexylbenzenesulfonamide], the IC50 (in general, the concentration needed to halve the response being measured) in data set [1] was approximately 200 nM. In addition, in data set [1] (compared with compound 1), the “fold improved CT-L inhibitory activity” value is given as “up to 20 fold”.

In data set [1], `O=C(O)CSc1ccc(NS(=O)(=O)c2cccs2)c2ccccc12` [Compound 23, 2-(4-(Thiophene-2-sulfonamido)naphthalen-1-ylthio)acetic acid] yielded an IC50 of more than 100000 nM.

As to `O=S(=O)(Nc1cc(Sc2ncn[nH]2)c(O)c2ccccc12)c1ccc(-c2ccc(F)cc2)cc1` [Compound 27, N-(3-(1H-1,2,4-triazol-3-ylthio)-4-hydroxynaphthalen-1-yl)-4′-fluorobiphenyl-4-sulfonamide], in data set [1] (compared with compound 1), the “fold improved CT-L inhibitory activity” value is “up to 20 fold”.

Regarding `O=S(=O)(Nc1cc(Sc2nnn[nH]2)c(O)c2ccccc12)c1ccc(-c2ccccc2)cc1` [Compound 15e, N-(3-(1H-tetrazol-5-ylthio)-4-hydroxynaphthalen-1-yl)biphenyl-4-sulfonamide], in data set [1], the IC50 is approximately 200 nM. Also, the “fold improved CT-L inhibitory activity” value in data set [1] (compared with compound 1) is reported as “up to 20 fold”.

Consider `O=C(O)CCSc1cc(NS(=O)(=O)c2cccs2)c2ccccc2c1O` [Compound 11d, 3-(1-Hydroxy-4-(thiophene-2-sulfonamido)naphthalen-2-ylthio)propanoic acid], for which the “fold decreased potency (CT-L)” value in data set [1] (extended side chain, compared with compound 1) came to 2 fold.

`O=S(=O)(Nc1cc(Sc2nnn[nH]2)c(O)c2ccccc12)c1ccc(-c2ccccc2)s1` [Compound 15f, N-(3-(1H-tetrazol-5-ylthio)-4-hydroxynaphthalen-1-yl)-5-phenylthiophene-2-sulfonamide] returned a half-maximal inhibitory concentration (IC50) in data set [1] of approximately 200 nM. For the same molecule, in data set [1] (compared with compound 1), the “fold improved CT-L inhibitory activity” value is “up to 20 fold”. In addition, the “stability at room temperature” value in data set [2] is on record as “stable at room temperature for up to two weeks”.

Regarding `O=S(=O)(Nc1cc(Sc2nnn[nH]2)c(O)c2ccccc12)c1ccc(-c2ccc(F)cc2)cc1` [Compound 15j, N-(3-(1H-tetrazol-5-ylthio)-4-hydroxynaphthalen-1-yl)-4′-fluorobiphenyl-4-sulfonamide], the IC50 in data set [1] was approximately 200 nM. In addition, in data set [1] (compared with compound 1), the “fold improved CT-L inhibitory activity” value was “up to 20 fold”.

With `O=S(=O)(Nc1cc(Sc2nnn[nH]2)c(O)c2ccccc12)c1ccc(Cl)cc1` [Compound 35, N-(3-(1H-tetrazol-5-ylthio)-4-hydroxynaphthalen-1-yl)-4-chlorobenzenesulfonamide], the “selectivity CT-L versus T-L (in words)” value in data set [1] (in vitro) is “equipotent against CT-L and T-L activities”.

Regarding `O=S(=O)(Nc1cc(Sc2nnn[nH]2)c(O)c2ccccc12)c1ccc(Oc2ccccc2)cc1` [Compound 15k, N-(3-(1H-tetrazol-5-ylthio)-4-hydroxynaphthalen-1-yl)-4-phenoxybenzenesulfonamide], the “fold improved CT-L inhibitory activity” value in data set [1] (compared with compound 1) is on record as “up to 20 fold”. Moreover, the “stability in biological media (HPLC peak area)” value (shortened to “stability in biological media”) in data set [3] was “stable up to 7 days at 37 °C”.

With `O=C(O)CSc1cc(NS(=O)(=O)c2cccs2)c2ccccc2c1O` [Compound 1, 2-(1-Hydroxy-4-(thiophene-2-sulfonamido)naphthalen-2-ylthio)acetic acid], in data set [4], the inhibition (usually the percentage by which the read-out fell short of the control) at 10 µM is less than 70%. Further, in data set [5], the “mode of CT-L proteasome inhibition (reversible or irreversible)” value is listed as “irreversibly; also recorded: irreversible” and the “recovery of CT-L activity during dialysis” value is recorded as “did not show any recovery”. In addition, in data set [2], the “stability at room temperature” value is “stable at room temperature for up to two weeks”. In addition, the “impurities (oxidized material) after 2 weeks” value in data set [2] (room temperature, after 2 weeks) was 3–5%. Besides, the “stability in biological media” value in data set [3] was “stable up to 7 days at 37 °C”.

As for `O=S(=O)(Nc1cc(Sc2nnc[nH]2)c(O)c2ccccc12)c1ccc(-c2ccccc2)cc1` [Compound 25], the “stability at room temperature” value in data set [2] is reported as “stable at room temperature for up to two weeks”.

Regarding `O=S(=O)(Nc1cc(Sc2nnn[nH]2)c(O)c2ccccc12)c1cccs1` [Compound 15d, N-(3-(1H-tetrazol-5-ylthio)-4-hydroxynaphthalen-1-yl)thiophene-2-sulfonamide], the “selectivity CT-L versus T-L (in words)” value in data set [1] (in vitro) is “more selective for T-L over CT-L”.

Consider `O=S(=O)(Nc1cc(Sc2nnn[nH]2)c(O)c2ccccc12)c1ccc(Cl)c(Cl)c1` [Compound 36, N-(3-(1H-tetrazol-5-ylthio)-4-hydroxynaphthalen-1-yl)-3,4-dichlorobenzenesulfonamide], for which the “selectivity CT-L versus T-L (in words)” value in data set [1] (in vitro) was “equipotent against CT-L and T-L activities”.

In the case of `O=S(=O)(Nc1cc(Sc2ncn[nH]2)c(O)c2ccccc12)c1ccc(Oc2ccccc2)cc1` [Compound 29, N-(3-(1H-1,2,4-triazol-3-ylthio)-4-hydroxynaphthalen-1-yl)-4-phenoxybenzenesulfonamide], the “fold improved CT-L inhibitory activity” value in data set [1] (compared with compound 1) is on record as “up to 20 fold”. In data set [1] (in vitro), the “selectivity for CT-L over T-L activity” value stood at 28 fold.

`O=S(=O)(Nc1cc(Sc2nnn[nH]2)c(O)c2ccccc12)c1ccc(-c2ccc(C(F)(F)F)cc2)cc1` [Compound 39, N-(3-(1H-tetrazol-5-ylthio)-4-hydroxynaphthalen-1-yl)-4′-(trifluoromethyl)biphenyl-4-sulfonamide]: in data set [5], the “mode of CT-L proteasome inhibition (reversible or irreversible)” value is reported as “irreversibly; also recorded: irreversible” and the “recovery of CT-L activity during dialysis” value is “did not show any recovery”. In addition, in data set [3], the “stability in biological media” value was “stable up to 7 days at 37 °C”. Moreover, the “ubiquitination / accumulation of ubiquitinated cellular proteins” value in data set [6] was “concentration-dependent increase in ubiquitination; also recorded: induced the accumulation of ubiquitinated cellular proteins”.
